Laboratory results: ChEMBL document CHEMBL3102750 (J Med Chem, 2013)

How the values were obtained:
[1] = test system: Cynomolgus monkey; test: Elimination half life in cynomolgus monkey at 1 mg/kg, iv; assay type: ADME, organism-based, Macaca fascicularis; set-up: dose 1 mg/kg, route intravenous; conditions: in vivo
[2] = target: T1, Cytochrome P450 1A2 (Homo sapiens, UniProt P05177); test: Inhibition of CYP1A2 in human liver microsomes using phenacetin as substrate preincubated for 15 mins followed by NADPH addition measured after 8 mins by LC/MS/MS analysis; assay type: ADME
T1 sequence (P05177 whole entry): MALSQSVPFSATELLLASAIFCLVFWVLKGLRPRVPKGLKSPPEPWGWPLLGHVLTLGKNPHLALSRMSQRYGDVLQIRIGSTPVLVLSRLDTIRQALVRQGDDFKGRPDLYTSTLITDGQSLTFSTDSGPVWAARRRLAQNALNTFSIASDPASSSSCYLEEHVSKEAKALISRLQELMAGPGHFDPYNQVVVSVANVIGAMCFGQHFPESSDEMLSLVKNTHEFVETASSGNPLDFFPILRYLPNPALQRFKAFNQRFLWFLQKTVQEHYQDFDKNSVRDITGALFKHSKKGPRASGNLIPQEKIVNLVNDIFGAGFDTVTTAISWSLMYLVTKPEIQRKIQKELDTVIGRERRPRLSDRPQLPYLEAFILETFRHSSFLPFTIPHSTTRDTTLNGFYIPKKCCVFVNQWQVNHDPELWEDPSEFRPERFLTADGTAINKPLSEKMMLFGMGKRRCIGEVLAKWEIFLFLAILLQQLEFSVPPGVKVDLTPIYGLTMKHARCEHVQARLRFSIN

[3] = target: Cytochrome P450 2D6 (Homo sapiens, UniProt P10635); test: Inhibition of CYP2D6 in human liver microsomes using dextromethorphan as substrate preincubated for 15 mins followed by NADPH addition measured after 8 mins by LC/MS/MS analysis; assay type: ADME
[4] = Oral bioavailability in Sprague-Dawley rat; assay type: ADME, organism-based; conditions: in vivo
[5] = Ratio of brain to plasma partition coefficient in Sprague-Dawley rat at 10 mg/kg, po measured at 1 hr; assay type: ADME, organism-based; set-up: dose 10 mg/kg, route oral
Method in brief: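 Oral CNS distribution study in male Sprague-Dawley rats (n=2), 10 mg/kg; brain and plasma sampled one hour post-dose. Total (Kp) and unbound (Kp,uu) brain-plasma partition coefficients calculated, with unbound fractions from plasma and brain homogenate binding.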

[6] = target: Cytochrome P450 2C9 (Homo sapiens, UniProt P11712); test: Inhibition of CYP2C9 in human liver microsomes using diclofenac as substrate preincubated for 15 mins followed by NADPH addition measured after 8 mins by LC/MS/MS analysis; assay type: ADME
Chain of Cytochrome P450 2C9 (P11712 whole entry): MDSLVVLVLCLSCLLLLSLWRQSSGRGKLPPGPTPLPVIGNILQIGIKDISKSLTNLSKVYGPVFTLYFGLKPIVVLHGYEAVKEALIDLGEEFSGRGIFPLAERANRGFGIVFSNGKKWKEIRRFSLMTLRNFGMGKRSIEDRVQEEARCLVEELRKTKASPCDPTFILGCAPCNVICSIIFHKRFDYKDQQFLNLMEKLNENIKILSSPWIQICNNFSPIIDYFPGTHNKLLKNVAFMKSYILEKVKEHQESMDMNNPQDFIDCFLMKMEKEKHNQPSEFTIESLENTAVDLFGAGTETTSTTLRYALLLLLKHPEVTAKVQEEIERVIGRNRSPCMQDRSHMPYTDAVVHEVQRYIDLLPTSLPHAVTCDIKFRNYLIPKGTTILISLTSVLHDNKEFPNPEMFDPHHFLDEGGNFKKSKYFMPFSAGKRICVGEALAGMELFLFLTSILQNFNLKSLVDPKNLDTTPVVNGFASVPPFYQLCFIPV

Chain of Cytochrome P450 2D6 (P10635 whole entry): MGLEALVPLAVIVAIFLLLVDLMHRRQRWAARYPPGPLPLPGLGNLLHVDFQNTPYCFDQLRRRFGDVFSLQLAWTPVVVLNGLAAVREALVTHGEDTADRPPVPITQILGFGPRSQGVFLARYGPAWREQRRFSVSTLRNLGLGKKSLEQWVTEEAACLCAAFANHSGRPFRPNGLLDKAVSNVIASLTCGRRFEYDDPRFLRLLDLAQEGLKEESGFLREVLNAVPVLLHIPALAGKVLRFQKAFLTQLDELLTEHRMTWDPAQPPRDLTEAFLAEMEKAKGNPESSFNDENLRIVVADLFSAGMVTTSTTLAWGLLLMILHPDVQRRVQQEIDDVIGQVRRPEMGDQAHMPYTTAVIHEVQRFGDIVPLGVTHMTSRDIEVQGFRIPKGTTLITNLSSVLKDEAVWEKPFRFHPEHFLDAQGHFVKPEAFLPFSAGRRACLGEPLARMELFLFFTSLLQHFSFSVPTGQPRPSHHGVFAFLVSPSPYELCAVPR

beta t1/2 [1]: 10 h
IC50 [2]: 25 µM
IC50 [3]: 26 µM
bioavailability [4]: 80%
BPR [5]: 1.8
IC50 [6]: 7.4 µM
SMILES: O=C(c1ccc(F)c(F)c1)N1CCN2C(=O)c3ccccc3[C@@]12c1ccc(Cl)cc1
